Most compounds without a hit are left out; they make up all but 10% or so of the library.
PMI activator: activators of human phosphomannose isomerase | purified human PMI, coupled resazurin fluorescence, 20 min; active compounds read high; 1 = vehicle control, 0 substrate-free wells | P34949 | hit rate 0.005% among 190,000 | activation factor at 20 µM;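 active = activation factor of 2 or more at 20 µM, relative to plate controls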
Target sequence (P34949 whole entry, looked up): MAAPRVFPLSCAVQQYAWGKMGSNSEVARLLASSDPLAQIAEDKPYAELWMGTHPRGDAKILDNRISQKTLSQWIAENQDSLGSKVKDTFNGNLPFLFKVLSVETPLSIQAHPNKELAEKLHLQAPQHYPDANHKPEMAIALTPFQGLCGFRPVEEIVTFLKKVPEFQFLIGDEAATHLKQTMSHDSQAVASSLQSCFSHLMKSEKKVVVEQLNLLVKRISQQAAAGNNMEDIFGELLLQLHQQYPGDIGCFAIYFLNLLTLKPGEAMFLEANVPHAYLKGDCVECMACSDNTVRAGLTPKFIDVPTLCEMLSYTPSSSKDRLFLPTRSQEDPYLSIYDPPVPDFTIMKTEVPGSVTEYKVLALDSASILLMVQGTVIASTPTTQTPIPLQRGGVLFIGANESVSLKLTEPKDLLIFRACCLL
WT yeast gro inh: growth inhibition of WT yeast, mitochondrial fusion screen; inhibition, % at 10 µM; hit rate 2.1% among 190,000; mitochondrial fusion phenotypic screen, WT strain; in the data active = inhibition above about 58%; tested in S. cerevisiae
Lmaj promast: Leishmania major promastigote growth inhibition; inhibition, % at 10 µM; AID 1063; Leishmania major promastigotes, resazurin fluorescence viability; hit rate 9% among 200,000; in the data active = inhibition above about 50%;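 note: promastigotes grown with compound for 44 hours at 28 °C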
Diaphorase act: activates diaphorase or chemically reduces, flagging diaphorase assay artifacts. activation factor at 20 µM. hit rate 0.005% among 190,000. AID 1229. Diaphorase/resazurin coupled assay, resorufin fluorescence, 16 min; active compounds read high; 1 = vehicle wells, 0 = NADH-free wells;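 active = diaphorase activity raised at least twofold by the compound at 20 µM; inactive = activation factor below 2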
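Material: Purified diaphorase enzyme from Clostridium kluyveri | Buffer or medium: 50 mM HEPES pH 7.4 with 4.542 mM MgCl2, 0.005% Tween 20 | Times: 16 min enzyme reaction, ambient temperature | Signal: Red resorufin fluorescence at 544/590 nm excitation/emission | Measure: Increased resorufin signal from activators or reducing compounds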
PMI act hi M6P: increases human PMI activity with near-saturating mannose 6-phosphate | P34949 | coupled PMI enzyme assay, resazurin fluorescence, 20 min; active compounds read high; 1 = untreated enzyme, 0 = substrate-free blank | activation factor at 20 µM | hit rate 0.34% among 190,000 | AID 1216;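 active = activation factor of 2 or more at 20 µM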
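Technique: Diaphorase-driven resazurin-to-resorufin fluorescence, excitation 544, emission 590 nm | Assay system: Human PMI in coupled enzyme assay | Times: Enzyme reaction with compound 20 min at room temperature | Medium: HEPES-buffered pH 7.4 with magnesium and detergent | Reagent: Mannose-6-phosphate 1.0 mM (near-saturating) plus 0.22 mM NADP+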
L major 1uM: blocks Leishmania major promastigote growth at 1 uM, repeat screen. L. major promastigote growth, resazurin fluorescence, 48 h. hit rate 13% among 1,100. shares compounds with Lmaj promast. inhibition, % at 1 µM;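 active = inhibition above about 50% in both repeat tests, limit read from the data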
Numbers without * were called inactive; . = no result given.

SMILES	PMI activator	WT yeast gro inh	Lmaj promast	Diaphorase act	PMI act hi M6P	L major 1uM
O=C(CCCOc1ccc(Cl)cc1Cl)Nc1ccccn1	0.8	1	-6	0.9	0.9	.
Clc1ccc(CN=C2Nc3ccccc3CS2)cc1	0.9	2	18	1	1	.
Cc1ccc(C(=O)C(C(=O)/C=C/c2ccccc2)=C2SCCCS2)cc1	1	21	100*	0.9	1	20
CCN(CC)C(=S)SCC(=O)c1ccc(Br)cc1	1	32	-1	1	1	.
C[C@H]1CC[C@H]2C(=O)N3[C@H](c4cccc(N5CCCC5=O)c4)[C@@H](C)CC[C@H]3C(=O)N2[C@@H]1c1cccc(N2CCCC2=O)c1	1.2	-6	82*	1.2	1.1	-14
CCCCNc1cc(NC(C)=O)cc2cc(OC)c(OC)cc12	0.5	21	100*	0.6	0.5	-19
Cc1cccc(OCCn2c(NC(=O)c3ccco3)nc3ccccc32)c1	0.9	73*	97*	0.9	1	87*
Cc1ccc(C(=O)N2CCN(C(=O)c3ccco3)CC2)cc1NC(=O)c1ccco1	1.1	5	-2	1.1	1.1	.
Cc1noc2ncnc(Sc3ccc(Br)cc3)c12	1	58	67*	0.9	1.1	32
CCOc1ccc(/C=N/NC(=O)CSc2n[nH]c(=O)[nH]c2=O)cc1OC	1.1	-14	-6	1	1	.
CC12CCC(C(=O)N(CCCN3CCN(Cc4ccccc4)CC3)C1=O)C2(C)C (stereo not given)	1.1	-6	95*	1	1	68*
COc1ccc(C2=NCC(CSc3nnc(-c4ccc5c(c4)OCO5)o3)S2)cc1 (stereo not given)	0.9	3	88*	0.8	0.9	91*
COc1ccc(N(CC(=O)Nc2ccccc2C(=O)O)S(=O)(=O)c2ccc(C)c([N+](=O)[O-])c2)cc1	1.1	-14	0	0.8	1	.
CCOC(=O)/C(=C\c1ccc(C)cc1)NC(=O)c1ccccc1	1	-7	2	0.9	1.1	.
Cc1cccc(C)c1NC(=O)CNC(=O)CCC(=O)c1cccs1	0.9	-19	18	0.9	1	.
Cc1cccc(NC(=S)N2CCC(C(=O)c3ccc(F)cc3)CC2)c1C	0.9	8	-3	0.9	0.9	.
O=C(COC(=O)/C=C/c1ccc(Cl)cc1)NCCc1ccccc1	1	4	-3	1	1	.
COc1ccc(N2CCN(C(CNC(=O)c3ccc4c(c3)OCO4)c3ccco3)CC2)cc1 (stereo not given)	1.1	17	5	1	0.9	.
CCOc1cc(C2C(C#N)=C(N)OC3=C2C(=O)CC(C)(C)C3)cc([N+](=O)[O-])c1O (stereo not given)	1	-44	-5	0.9	0.9	.
CC(=O)/C(=N/Nc1cccc(C)c1)N1CCOCC1	1.7	.	64*	0.9	2.2*	-8
Cc1ccc(-c2nnc(N3CCN(c4ccccn4)CC3)c3ccccc23)cc1	0.9	46	91*	0.9	1	6
Cc1cc(C)c(Cn2ncn(-c3ccc(Br)cc3)c2=O)c(C)c1	0.9	1	-4	1	1	.
Cc1nn(Cc2ccc(Cl)cc2)c(=O)n1N(C)c1ncc(C(F)(F)F)cc1Cl	0.9	6	94*	0.8	0.9	-17
CCc1ccc(/C=C2\CN(CC)Cc3c2nc2ccccc2c3C(=O)O)cc1	0.9	-13	54*	1	1.1	-19
CCOC(=O)C1=C(Nc2ccc(Br)cc2)CC(C)(O)C(C(=O)OCC)C1c1ccccc1 (stereo not given)	1	-20	-3	0.8	0.9	.
SMILES	PMI activator	WT yeast gro inh	Lmaj promast	Diaphorase act	PMI act hi M6P	L major 1uM
CCCc1cc(=O)[nH]c(SCC(=O)c2cc(C)n(CC(F)(F)F)c2C)n1	1.1	-20	7	0.8	1	.
COc1cc(/C=N/N=C2/SCC(=O)N2c2ccc(O)cc2)ccc1O	1	1	16	0.9	1	.
CCN(CC)c1ccc(/C=N/NC(=O)c2cccc(S(=O)(=O)N3CCOCC3)c2)c(O)c1	1	-2	100*	0.9	1	-31
CCn1cc(C(=O)OCc2ccc(F)cc2)c(=O)c2ccc(C)nc21	0.8	4	50*	0.8	0.8	-2
O=[N+]([O-])c1ccc(NNC(=S)Nc2ccc(F)cc2)cc1	0.9	19	101*	0.8	1.2	79*
C/C(=N\NC(=O)c1ccc(Br)cc1)c1cccc(NC(=O)c2cccnc2)c1	1.1	-6	3	0.9	1.1	.
Cn1cccc1Cc1nnc(SCC(=O)Nc2ccc(F)cc2)n1CCc1ccccc1	0.8	-8	56*	0.8	0.9	-9
C=CCn1c(=N)c(C(=O)NCCCOC)cc2c(=O)n3cccc(C)c3nc21	0.9	6	31	1	0.9	.
COc1ccccc1N1Cc2ccccc2C1	1.2	6	91*	0.8	1.4	-10
Cc1cccc(Cn2nnc3c2C(=O)c2ccccc2C3=O)c1	1.6	12	100*	0.8	1.2	-26
COc1ccc(NC(=O)N(Cc2ccc(C)cc2)Cc2cccnc2)c(OC)c1	0.9	-1	70*	0.8	0.9	-3
COc1cc(-c2nc(-c3ccccc3)c(-c3ccc(F)cc3)[nH]2)cc2c1OCO2	0.9	3	17	0.8	1	.
COC(=O)C(=C/C(C)=C/c1cccs1)C(=O)OC	1	11	62*	0.9	1	21
COC(=O)c1ccc(CSc2nnnn2Cc2ccccc2)cc1	0.8	13	97*	0.8	0.8	-15
NC(=S)Nn1c(CCC(=O)O)ccc1-c1ccccc1	0.9	-5	66*	0.8	1.1	-17
Cc1nn(C)c(Cl)c1C(=O)NCC(=O)NCc1ccccc1	1	-9	14	1.1	1	.
CCCCN1C(C)=CC(=C2C(=O)c3ccccc3C2=O)C=C1C	0.9	4	49	0.9	0.9	.
O=S(=O)(c1ccc(OCC(O)CNCc2ccco2)c(Cl)c1)N1CCOCC1 (stereo not given)	1	7	-4	1.1	1	.
CCOC(=O)c1ccccc1NC(=O)c1ccccc1N(C)S(C)(=O)=O	0.9	3	90*	0.9	0.9	-3
O=C1CSC(c2cn(-c3ccccc3)nc2-c2cc3ccccc3oc2=O)N1Cc1ccccc1 (stereo not given)	0.9	2	61*	0.7	0.9	1
COc1ccc(C2NCCn3cccc32)cc1 (stereo not given)	1.3	-15	96*	1.1	1.3	-20
CC1CCc2sc(C(=O)NCc3ccc(F)cc3)cc2C1 (stereo not given)	0.9	31	-3	0.8	0.9	.
CCOC(=O)N1CCN(C(=O)c2ccc3c(c2)sc2nc(-c4ccccc4)cn23)CC1	0.8	26	58*	0.8	0.8	2
C/C(N)=C(/C#N)C(=O)CSc1nnc(Nc2ccccc2)s1	1	2	54*	0.9	1	-15
CNCCCC12CCC(c3ccccc31)c1ccccc12	1	25	97*	0.9	1	1
CC1CCc2c(sc(NC(=O)Cn3cnc([N+](=O)[O-])n3)c2C(N)=O)C1 (stereo not given)	0.9	8	40	0.8	0.9	.

Assay outcomes as filed in PubChem.
